Where a SMILES comes first, the peptide text is derived from it. [ ]: non-standard residue; d: D form. Hyp = O=C(O)[C@@H]1C[C@@H](O)CN1
How the values were obtained:
[1] = target: T1, Solute carrier family 15 member 1 (Homo sapiens, UniProt P46059); assay: Substrate activity at PEPT1 in human Caco2 cells assessed as protein-mediated drug uptake at 0.5 mM measured after 10 mins in pH 6 HBSS buffer by UPLC-MS/MS analysis; format: ADME, cell-based; details: caco-2, pH 6, 10 min, 500 µM
T1 sequence (P46059 whole entry): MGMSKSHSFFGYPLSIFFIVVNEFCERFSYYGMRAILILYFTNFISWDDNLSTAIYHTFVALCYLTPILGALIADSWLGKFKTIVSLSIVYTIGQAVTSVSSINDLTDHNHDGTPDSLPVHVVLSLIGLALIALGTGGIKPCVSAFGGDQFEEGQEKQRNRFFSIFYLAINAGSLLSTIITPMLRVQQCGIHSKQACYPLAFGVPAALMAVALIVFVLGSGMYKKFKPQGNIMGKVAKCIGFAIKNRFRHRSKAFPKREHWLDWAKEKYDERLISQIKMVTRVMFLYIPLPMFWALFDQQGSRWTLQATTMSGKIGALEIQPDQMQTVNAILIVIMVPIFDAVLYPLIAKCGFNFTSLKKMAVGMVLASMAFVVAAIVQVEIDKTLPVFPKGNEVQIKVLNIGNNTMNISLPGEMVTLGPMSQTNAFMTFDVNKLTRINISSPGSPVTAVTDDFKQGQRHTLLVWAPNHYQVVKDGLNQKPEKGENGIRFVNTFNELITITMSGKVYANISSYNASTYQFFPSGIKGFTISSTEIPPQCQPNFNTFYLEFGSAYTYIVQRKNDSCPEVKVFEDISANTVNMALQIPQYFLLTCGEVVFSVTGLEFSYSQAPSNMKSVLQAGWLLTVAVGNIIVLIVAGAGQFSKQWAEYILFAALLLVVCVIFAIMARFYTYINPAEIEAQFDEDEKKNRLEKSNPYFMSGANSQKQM
Procedure, shortened: (§1)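 Caco-2 cells incubated 10 min with 0.5 mM compound in HBSS at pH 6.0 or pH 7.4, washed three times in ice-cold PBS pH 7.4, homogenised. Protein by DC assay; drug by UPLC-MS/MS; n=3.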

[2] = target: T2, Solute carrier family 15 member 1 (Rattus norvegicus, UniProt P51574); assay: Substrate activity at PEPT1 in Sprague-Dawley rat jejunum assessed as effective permeability at 5 mM measured after 15 to 120 mins by HPLC analysis; format: ADME, tissue-based; details: 5000 µM
T2 sequence (P51574 whole entry): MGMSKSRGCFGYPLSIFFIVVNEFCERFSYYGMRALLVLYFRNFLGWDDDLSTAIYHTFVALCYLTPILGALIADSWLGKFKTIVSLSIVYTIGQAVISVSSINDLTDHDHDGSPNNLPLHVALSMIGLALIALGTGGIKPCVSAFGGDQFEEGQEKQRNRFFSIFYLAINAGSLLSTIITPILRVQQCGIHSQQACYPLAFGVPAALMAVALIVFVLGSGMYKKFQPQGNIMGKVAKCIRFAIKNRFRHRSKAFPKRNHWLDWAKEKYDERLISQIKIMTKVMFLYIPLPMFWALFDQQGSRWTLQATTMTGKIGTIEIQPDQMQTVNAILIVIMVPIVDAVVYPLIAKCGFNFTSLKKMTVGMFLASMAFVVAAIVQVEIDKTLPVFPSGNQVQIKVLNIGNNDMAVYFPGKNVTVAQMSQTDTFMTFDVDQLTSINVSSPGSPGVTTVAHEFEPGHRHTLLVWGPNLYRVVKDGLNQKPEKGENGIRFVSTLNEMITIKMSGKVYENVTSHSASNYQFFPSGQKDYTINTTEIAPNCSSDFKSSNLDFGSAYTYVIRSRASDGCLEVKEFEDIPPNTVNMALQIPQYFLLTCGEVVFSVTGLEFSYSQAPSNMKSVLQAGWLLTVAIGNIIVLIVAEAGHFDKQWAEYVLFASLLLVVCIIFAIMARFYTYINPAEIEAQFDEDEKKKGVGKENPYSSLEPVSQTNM
Procedure, shortened: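 In situ single-pass jejunal perfusion in fasted (12 h) male SD rats anaesthetised with urethane 1.5 g/kg i.p. About 10 cm of jejunum was perfused at 0.2 mL/min with pH 6.0 HEPES buffer containing 5 mM compound. Outflow was collected 15–120 min after steady state and assayed by HPLC. Peff was calculated from outlet/inlet concentration and volume ratios and segment radius and length.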

[3] = target: T2, Solute carrier family 15 member 1; assay: Ratio of compound effect for substrate activity at PEPT1 in Sprague-Dawley rat jejunum assessed as effective permeability in absence of non-metabolized PEPT1 substrate Gly-Sar to compound effect for substrate activity at PEPT1 in Sprague-Dawley rat jejunum assessed as effective permeability in presence of non-metabolized PEPT1 substrate Gly-Sar; format: ADME
[4] = target: T1, Solute carrier family 15 member 1; assay: Substrate activity at PEPT1 in human Caco2 cells assessed as inhibition of Gly-Sar uptake measured after 10 mins by UPLC-MS/MS analysis; format: cell-based
Procedure, shortened: (§2)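 Caco-2 cells with 0.5 mM Gly-Sar probe substrate and competitor at 0.5–50 mM. IC50 by nonlinear fitting; n=3.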

[5] = target: T1, Solute carrier family 15 member 1; assay: Substrate activity at PEPT1 in human Caco2 cells assessed as inhibition of Gly-Sar uptake by LC-MS/MS analysis; format: cell-based; procedure, shortened: as §2
[6] = Oral bioavailability in rat; format: ADME, organism-based; details: in vivo
[7] = target: T1, Solute carrier family 15 member 1; assay: Substrate activity at PEPT1 in human Caco2 cells assessed as protein-mediated drug uptake at 0.5 mM measured after 10 mins in pH 7.4 HBSS buffer by UPLC-MS/MS analysis; format: ADME, cell-based; details: caco-2, pH 7.4, 10 min, 500 µM; procedure, shortened: as §1

Drug uptake [1]: Active | Peff [2]: Permeable | Ratio [3]: 7.3 | IC50 [4]: 1760 µM | Ki [5]: 2500 µM | bioavailability [6]: ≤ 100% | Drug uptake [7]: Not Active
SMILES: O=C(O)[C@H](CO)NC(=O)[C@@H]1C[C@@H](O)CN1 (H-[Hyp]-Ser-OH)
